A short description of data set [1]: folding enthalpy; higher = less favourable; fluorescence melt of hairpins on a sequencing array, two-state fit. The settings on record: sodium 0.088 M. The gist of the method: (§1)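 On a sequenced MiSeq flow cell, library hairpins with annealed Cy3 and quencher oligos were imaged for Cy3 fluorescence in 2.5 °C steps up to 60 °C, in 50 mM Na-HEPES pH 8.0, 25 mM NaCl. Normalisation used pre-quench Cy3 and control constructs. Bootstrapped two-state fits gave melting temperature and folding enthalpy, combined by inverse variance across four replicates and with fitted temperatures raised by 9.35 °C to match UV melts.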

Data set [2] is described as follows: melting temperature; fluorescence melt of hairpins on a sequencing array, two-state fit, raised by 9.35 °C to match UV melts. Particulars: sodium 0.088 M. The gist of the method: as §1

On to GTAAGTGGAAACGTTTAC ((((..(....)..)))), for which the folding enthalpy in data set [1] was -10.7 kcal/mol. For the same sequence, the Tm in data set [2] worked out at 27.5 °C.

With GTAATACGAAAGTAATAC (((.(((....))).))), in data set [1], the folding enthalpy was -20.2 kcal/mol. The Tm in data set [2] was 34 °C.

With GTAATACGAAAGTATAC (((.(((....)))))), in data set [1], the folding enthalpy was -16 kcal/mol. Further, the Tm in data set [2] turned out to be 34.5 °C.

On to GTAATCCGAAAGGAGTAC (((.(((....))).))), for which the folding enthalpy in data set [1] is -28.5 kcal/mol. Besides, in data set [2], the Tm came out at 49.9 °C.

GTAATCGAAAGATGTAC ((((((....))).))): the folding enthalpy in data set [1] was -16.9 kcal/mol. For the same sequence, in data set [2], the Tm was 30.8 °C.

On to GTAATCGCGAAAGCGTAC (((..(((....)))))), for which the folding enthalpy in data set [1] was -6.16 kcal/mol. The Tm in data set [2] stood at 26.7 °C.

For the sequence GTAATGAAAATTAC (((((....))))), the folding enthalpy in data set [1] was -15.6 kcal/mol. Moreover, the Tm in data set [2] turned out to be 34.1 °C.

Regarding GTAATGGGAAACTATTAC (((((.(....).))))), in data set [1], the folding enthalpy was -28.6 kcal/mol. Moreover, in data set [2], the Tm worked out at 34.5 °C.

With GTAATTCCGAAAGGATAC (((..(((....)))))), the folding enthalpy in data set [1] was -10.6 kcal/mol. Besides, in data set [2], the Tm worked out at 28.2 °C.

Regarding GTAATTCGAAAGAACTAC (((.(((....))).))), the folding enthalpy in data set [1] was -14.6 kcal/mol. The Tm in data set [2] is 30 °C.

In the case of GTAATTCGAAAGAAGTAC (((.(((....))).))), the folding enthalpy in data set [1] is -25 kcal/mol. For the same sequence, the Tm in data set [2] came out at 42.3 °C.

For GTACAACGAAAGTTATAC (((.(((....))).))), the folding enthalpy in data set [1] was -19.1 kcal/mol. Also, the Tm in data set [2] stood at 30.4 °C.

Consider GTACAACGAAAGTTTTAC (((.(((....))).))), for which, in data set [1], the folding enthalpy is -18.6 kcal/mol. The Tm in data set [2] is 36.7 °C.

Consider GTACAAGGAAACTTGTAC (((((((....))))))), for which the folding enthalpy in data set [1] was -38.9 kcal/mol. Besides, the Tm in data set [2] is 53.2 °C.

As for GTACACGAAAGTGCGTAC ((((((....)))..))), the folding enthalpy in data set [1] was -10.7 kcal/mol. Further, the Tm in data set [2] is 30.8 °C.

As for GTACACGAAAGTGGCTAC ((((((....)))..))), the folding enthalpy in data set [1] is -13.9 kcal/mol. The Tm in data set [2] came to 35.7 °C.

As to GTACACGAAAGTGGTTAC ((((((....)))..))), the folding enthalpy in data set [1] was -10.7 kcal/mol. Besides, the Tm in data set [2] came to 30.5 °C.

As to GTACACGCGAAAGCGTAC (((..(((....)))))), in data set [1], the folding enthalpy was -8.06 kcal/mol. Also, the Tm in data set [2] was found to be 35.5 °C.

On to GTACACGGAAACGCGTAC ((((.((....)).)))), for which the folding enthalpy in data set [1] is -40.1 kcal/mol. The Tm in data set [2] amounted to 48.3 °C.

GTACAGCGAAAGCTCTAC (((.(((....))).))): the folding enthalpy in data set [1] was -17.3 kcal/mol. Moreover, the Tm in data set [2] was 29.5 °C.

For the sequence GTACAGCGAAAGCTTTAC (((.(((....))).))), in data set [1], the folding enthalpy is -24.7 kcal/mol. Besides, in data set [2], the Tm was determined as 39.6 °C.

Consider GTACATCGAAAGATATAC (((.(((....))).))), for which the folding enthalpy in data set [1] was -16 kcal/mol. The Tm in data set [2] was found to be 29.6 °C.

For the sequence GTACATGGAAACATGTAC (((((((....))))))), in data set [1], the folding enthalpy is -51.6 kcal/mol. Besides, the Tm in data set [2] stood at 55.7 °C.

As to GTACCACCGAAAGGTTAC (((..(((....)))))), the folding enthalpy in data set [1] is -11.5 kcal/mol. For the same sequence, the Tm in data set [2] was determined as 21.6 °C.

Regarding GTACCACGAAAGTGCTAC (((.(((....))).))), the folding enthalpy in data set [1] was -13.7 kcal/mol. Also, the Tm in data set [2] was 33.6 °C.

Regarding GTACCAGGAAACTGGTAC (((((((....))))))), in data set [1], the folding enthalpy is -40.4 kcal/mol. For the same sequence, the Tm in data set [2] was determined as 62.2 °C.

For GTACCCCGAAAGGGTTAC (((.(((....))).))), in data set [1], the folding enthalpy is -19.6 kcal/mol. The Tm in data set [2] was 41.8 °C.

Take GTACCCGAAAGGGGTTAC ((((((....)))..))): in data set [1], the folding enthalpy is -10.1 kcal/mol. The Tm in data set [2] is 35.2 °C.

In the case of GTACCCGAAAGGGTCTAC ((((((....)))..))), the folding enthalpy in data set [1] was -10.7 kcal/mol. The Tm in data set [2] is 42.2 °C.

Regarding GTACCCGAAAGGGTGTAC ((((((....)))..))), the folding enthalpy in data set [1] is -10.1 kcal/mol. For the same sequence, in data set [2], the Tm was determined as 40.3 °C.

Consider GTACCCGAAAGGGTTTAC ((((((....)))..))), for which, in data set [1], the folding enthalpy is -8.12 kcal/mol. The Tm in data set [2] was 33 °C.

As to GTACCCGGAAACAGGTAC (((((.(....).))))), in data set [1], the folding enthalpy is -25.7 kcal/mol. In addition, the Tm in data set [2] worked out at 39.4 °C.

In the case of GTACCGCGAAAGCGTAC (((.(((....)))))), the folding enthalpy in data set [1] is -14.1 kcal/mol. The Tm in data set [2] amounted to 51.1 °C.

As for GTACCGCGAAAGCGTTAC (((.(((....))).))), the folding enthalpy in data set [1] is -21 kcal/mol. Further, the Tm in data set [2] worked out at 42.9 °C.

As to GTACCGGGAAACCAGTAC ((((.((....)).)))), in data set [1], the folding enthalpy is -23.5 kcal/mol. Further, in data set [2], the Tm turned out to be 38.4 °C.

For GTACCGGGAAACCGGCAC ((.((((....)))).)), the folding enthalpy in data set [1] was -17.7 kcal/mol. Besides, the Tm in data set [2] stood at 47.9 °C.

On to GTACCGGGAAACTGGTGC (.(((.(....).))).), for which, in data set [1], the folding enthalpy was -25.9 kcal/mol. Further, the Tm in data set [2] came out at 42.4 °C.

With GTACCTCGAAAGAGTTAC (((.(((....))).))), the folding enthalpy in data set [1] was -27.9 kcal/mol. In addition, the Tm in data set [2] was found to be 35.3 °C.

Turning to GTACCTGAAAAGGTAC ((((((....)))))), the folding enthalpy in data set [1] is -31.6 kcal/mol. In addition, the Tm in data set [2] came to 60 °C.

Take GTACCTGGAAACAGATAC (((.(((....))).))): the folding enthalpy in data set [1] was -18.8 kcal/mol. Besides, the Tm in data set [2] is 32.7 °C.

For the sequence GTACGACGAAAGTCTAC (((.(((....)))))), in data set [1], the folding enthalpy was -19.7 kcal/mol. Moreover, the Tm in data set [2] was 37.2 °C.

As to GTACGAGGAAACTCGCAC ((.((((....)))).)), the folding enthalpy in data set [1] is -19.8 kcal/mol. Besides, the Tm in data set [2] is 42.4 °C.

In the case of GTACGAGGAAACTCGTAC (((((((....))))))), the folding enthalpy in data set [1] was -36.4 kcal/mol. Also, the Tm in data set [2] is 61.9 °C.

Regarding GTACGAGGAAACTCGTGC (.(((((....))))).), in data set [1], the folding enthalpy is -39.2 kcal/mol. In addition, the Tm in data set [2] worked out at 52 °C.

For the sequence GTACGCACGAAAGTGTAC (((..(((....)))))), the folding enthalpy in data set [1] is -15.6 kcal/mol. In addition, in data set [2], the Tm came to 36.4 °C.

As to GTACGCGAAAGCGACTAC ((((((....)))..))), the folding enthalpy in data set [1] was -11.9 kcal/mol. In addition, the Tm in data set [2] is 41.9 °C.

For GTACGCGAAAGCGGATAC ((((((....)))..))), in data set [1], the folding enthalpy is -10.3 kcal/mol. For the same sequence, in data set [2], the Tm is 37.1 °C.

As for GTACGCGAAAGCGGGTAC ((((((....)))..))), the folding enthalpy in data set [1] was -10.6 kcal/mol. In data set [2], the Tm was found to be 38.7 °C.

GTACGCGGAAACGCGCAC ((.((((....)))).)): the folding enthalpy in data set [1] is -14 kcal/mol. Further, the Tm in data set [2] was 52.9 °C.

Regarding GTACGCGGAAACGCGTGC (.(((((....))))).), in data set [1], the folding enthalpy is -15.4 kcal/mol. The Tm in data set [2] was 60.9 °C.

On to GTACGCTCGAAAGAGTAC (((..(((....)))))), for which the folding enthalpy in data set [1] was -21.8 kcal/mol. Moreover, the Tm in data set [2] is 34.1 °C.

Regarding GTACGGCGAAAGCCATAC (((.(((....))).))), the folding enthalpy in data set [1] was -17.7 kcal/mol. Further, the Tm in data set [2] stood at 42.1 °C.

Consider GTACGGCGAAAGCCTTAC (((.(((....))).))), for which the folding enthalpy in data set [1] was -19.3 kcal/mol. Further, the Tm in data set [2] is 43.2 °C.

Consider GTACGGGGAAACCCGTAC (((((((....))))))), for which the folding enthalpy in data set [1] is -41.9 kcal/mol. For the same sequence, in data set [2], the Tm came out at 67.3 °C.

With GTACGGGGAAACCCGTGC (.(((((....))))).), the folding enthalpy in data set [1] was -26.9 kcal/mol. For the same sequence, the Tm in data set [2] stood at 55.6 °C.
